Most compounds without a hit are left out; they make up all but 1.7% or so of the library.
IDE cell inh: human IDE inhibitors in live cells, primary screen, fluorescence polarization, HEK cells, FAbetaB substrate | Insulin-degrading enzyme (Homo sapiens), P14735 | FAbetaB cleavage | inhibition, % at 5.59 µM | hit rate 0.41% among 320,000;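 active = percent inhibition above the average of all tested compounds plus 3 SD, set per screening campaign, cut at about 16% in these data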;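 also: IDE supplied by intact live HEK cells; FP after avidin binding of uncleaved biotin substrate so inhibition keeps polarization high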
IDE act: human IDE activators in live cells, primary screen, fluorescence polarization, HEK cells, FAbeta-B substrate. Insulin-degrading enzyme (Homo sapiens), P14735. FAbeta-B cleavage; 0% vehicle, 100% cell-free pure enzyme wells. activation, % at 5.96 µM. hit rate 0.073% among 340,000;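 active = activation above the mean of all tested compounds plus 3 SD, set per screening campaign, cut at about 17% in these data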
CSN inh: inhibitors of CSN-mediated cullin deneddylation, primary screen, biochemical, fluorescence polarization, uHTS; COP9 signalosome complex subunit 5 (Homo sapiens), Q92905; Purified CSN, SCF-Nedd8-OG deneddylation; inhibition, % at 12.5 µM; hit rate 0.38% among 360,000; AID 651999, 2013;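 active = pattern-corrected inhibition above about 35%, with an unprinted fluorescence ratio check between 0.5 and 1.5, limit read from the data, passing the limit was not always enough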
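Material: purified human Csn5 enzyme expressed in HEK293T cells / Medium: Tris buffer pH 7.5, NaCl, DTT, Tween-20, trehalose, ovalbumin / Compound dosing: 12.5 µM single point / Schedule: 90 min incubation of compound, enzyme and substrate at room temperature / Signal: fluorescence polarization of the substrate / Control set: no-enzyme wells high, enzyme-with-substrate wells low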
TPT1 inh: Candida albicans TPT1 enzyme inhibitors, primary screen, biochemical, fluorescence polarization. inhibition, % at 5 µM. recombinant caTPT1, FP RNA substrate dephosphorylation. hit rate 0.81% among 300,000. tRNA 2'-phosphotransferase TPT1 (Candida albicans SC5314);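 active = inhibition above the mean of all tested compounds plus 3 SD, set per screening campaign, cut at about 24% in these data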
Rpn11 block: Rpn11 (PSMD14) deubiquitinase inhibitors, primary screen, biochemical, fluorescence polarization, uHTS. human 26S proteasome, Ub4-pepOG fluorescence polarization; 20S core pre-blocked with epoxomicin. inhibition, % at 20 µM. 26S proteasome non-ATPase regulatory subunit 14 (Homo sapiens), O00487. hit rate 0.59% among 360,000;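 active = inhibition at 20 µM, scaled to each plate's controls, above about 33%, limit read from the data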
HNF4A DNA FP: change in binding of human HNF4A to DNA, primary screen, biochemical, fluorescence polarization, FITC-DNA; AID 1224865, 2016; activity change, % at 10 µM; Hepatocyte nuclear factor 4-alpha (Homo sapiens), P41235; 1 h; hit rate 0.3% among 360,000; in the data active = activity change above about 30%, passing the limit was not always enough
Target sequence (P41235 whole entry, looked up): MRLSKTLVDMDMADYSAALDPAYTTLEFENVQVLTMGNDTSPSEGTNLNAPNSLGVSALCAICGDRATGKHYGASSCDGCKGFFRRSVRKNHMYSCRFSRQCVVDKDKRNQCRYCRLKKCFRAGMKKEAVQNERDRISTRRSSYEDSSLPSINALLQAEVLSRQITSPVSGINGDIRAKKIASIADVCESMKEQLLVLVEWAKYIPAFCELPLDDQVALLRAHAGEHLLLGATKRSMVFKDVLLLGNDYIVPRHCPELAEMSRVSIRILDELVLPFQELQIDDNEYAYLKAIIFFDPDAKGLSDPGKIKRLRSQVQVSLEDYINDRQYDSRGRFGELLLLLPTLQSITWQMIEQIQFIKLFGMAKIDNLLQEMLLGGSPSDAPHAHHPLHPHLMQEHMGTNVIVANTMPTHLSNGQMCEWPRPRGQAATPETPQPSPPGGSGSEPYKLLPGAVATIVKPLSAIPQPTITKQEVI
HNF4A confirm: change in HNF4A binding to DNA, retest, confirmation, biochemical, fluorescence polarization, FITC-DNA | 1 h | shares compounds with HNF4A DNA FP | AID 1224897, 2016 | hit rate 99% among 210 | activity change, % at 12.5 µM; call rule not given here
Each line names hits and unclear results; the compound was inactive in the other large screens (follow-up assays come after a bar, where shown).

Cc1ccc(NC(=O)c2ccc(CSc3nccc(C)n3)cc2)cc1	none
CN(C)c1ccc(C=NN2C(=O)CSC2=S)c(Cl)c1	CSN inh 60, HNF4A DNA FP 87 (not shown: IDE cell inh, IDE act, TPT1 inh, Rpn11 block) | HNF4A confirm 88
CC(C)=CCCC(C)c1cc(C(=O)NCCc2ccc(O)cc2)c(N)s1 (stereo not given)	HNF4A DNA FP 52 (no result: IDE cell inh, IDE act, TPT1 inh, Rpn11 block) | HNF4A confirm 39
COc1ccc(/C=N/NC(=O)c2ccccc2OC)cc1COc1ccccc1[N+](=O)[O-]	CSN inh 101, HNF4A DNA FP 83 | HNF4A confirm 60
COc1cc(/C=N/c2oc(C)c(C)c2C#N)cc(Br)c1O	HNF4A DNA FP 60 (not shown: Rpn11 block) | HNF4A confirm 78
COc1ccc2c(CC(=O)Nc3cccc(S(=O)(=O)N4CCOCC4)c3)coc2c1	none
COc1ccc2sc(C)[n+](C)c2c1	none
CC(=O)Nc1ccc(S(=O)(=O)Nc2ccc3c(c2)C(=O)OC3)cc1	none (no result: IDE act, CSN inh, Rpn11 block, HNF4A DNA FP)
O=C(N/N=C/c1ccc(-c2ccc([N+](=O)[O-])cc2)o1)[C@H]1C[C@@H]1c1ccccc1	HNF4A DNA FP 65 (not shown: Rpn11 block) | HNF4A confirm 74
COc1cc(/C=C2/C(=O)N(C)C(=S)N2C)ccc1OCc1cccc(F)c1	HNF4A DNA FP 36 (not shown: Rpn11 block) | HNF4A confirm 50
CN(/C=C/C(=C\C=[N+](C)c1ccccc1)OCCCS(=O)(=O)[O-])c1ccccc1	HNF4A DNA FP 87 (not shown: Rpn11 block) | HNF4A confirm 106
COc1cc(/C=C2\SC(c3ccccc3)=NC2=O)cc(Cl)c1O	none (no result: IDE cell inh, TPT1 inh)
CCSc1ncc(Cl)c(C(=O)Nc2sc3c(c2C(=O)NCc2cccnc2)CCCC3)n1	HNF4A DNA FP 51 (not shown: Rpn11 block) | HNF4A confirm 49
CCc1noc(C)c1C(=O)Nc1ccc(Cl)c(S(=O)(=O)N2CCCCC2)c1	none
Cc1cc(C(=O)O)ccc1N=Cc1c(O)ccc2ccccc12	HNF4A DNA FP 46 | HNF4A confirm 70
CCN(CC)S(=O)(=O)c1ccc(N2CCOCC2)c(NC(=O)c2ccc(=O)[nH]c2)c1	none (no result: TPT1 inh)
CCC1Oc2ccc(C)cc2N(CC(=O)N2CCCC2)C1=O (stereo not given)	none
Cc1ccc(NS(=O)(=O)N2CCCCC2)cc1	none (no result: IDE cell inh, TPT1 inh)

Screens from PubChem.
